Assay outcomes deposited in PubChem by several laboratories.
STAT1 activator: STAT1 signaling activators, primary screen, cell-based, HTS, luciferase reporter; NIH 3T3 STAT1-luciferase reporter, IFN-gamma, luminescence; 100% = IFN-gamma alone, no compound; activation (% of control), % at 5.5 µM; 2.6% of 200,000 active; AID 932, 2007;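 active = activation above the screen-wide mean activation plus 3 SD, cut at about 130% in these data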
APP 5'UTR act: activators of APP 5'UTR luciferase reporter, primary screen, SH-SY5Y cells. SH-SY5Y APP 5'UTR luciferase reporter, luminescence; zero percent = DMSO vehicle wells. activation, % at 2 µM. 1% of 190,000 active. AID 1276, 2008;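 active = activation above a set limit, based on mean plus 3 SD of controls, cut at about 140% in these data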
NF-kB neuron act: activators of NF-kB expression in neurons, primary screen, cell-based, HTS. human neuronal cells, NF-kB reporter expression; active compounds read high. fold change at 12.5 µM. 1.6% of 190,000 active. AID 1239, 2008; in the data active = fold change above about 3.3
STAT1 inh: STAT1 signaling inhibitors, primary screen, cell-based, HTS, luciferase reporter. 0.35% of 200,000 active. NIH 3T3 STAT1-luciferase reporter, IFN-gamma, luminescence. inhibition, % at 5.5 µM;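 active = inhibition above a set limit, the mean inhibition across all tested compounds plus 3 SD, cut at about 34% in these data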
STAT3 inh: IL-6 driven STAT3 reporter inhibitors, primary screen, U3A cells, luciferase, luminescence, MLSCN library; AID 862, 2007; inhibition, % at 5.5 µM; IL-6 STAT3-luciferase reporter; host cell line lacks STAT1; 0.89% of 190,000 active;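 active = inhibition above the mean inhibition across all screened compounds plus 3 SD, cut at about 44% in these data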
STAT3 act: IL-6 driven STAT3 reporter potentiators, primary screen, U3A cells, luciferase, luminescence, MLSCN library. 0.91% of 190,000 active. IL-6 STAT3-luciferase reporter; 100% = signal with IL-6 EC80 alone. activation (% of control), % at 5.6 µM;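 active = activation above the screen-wide mean of compound activation plus 3 SD, cut at about 130% in these data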
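Material: STAT3-luciferase reporter U3A cells; Probe or stimulus: IL-6 (33 ng/mL); Incubation: compound pre-incubation 1 h before IL-6, then 6 h stimulation at 37 °C; Technique: luminescence from STAT3-driven luciferase reporter; Evaluation: % activation versus median of IL-6-stimulated wells; Controls: IL-6-only high control.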
A number is an active result; n = inactive; x = no result shown. The list is not random: actives were taken first. Their share in the collection is about 5.1%.

SMILES	STAT1 activator	APP 5'UTR act	NF-kB neuron act	STAT1 inh	STAT3 inh	STAT3 act
O=C(CNS(=O)(=O)c1cccc(Cl)c1)Nc1ccc(-c2nc3ccccc3s2)cc1	145	n	n	n	n	n
CCN(CC)S(=O)(=O)c1ccc(O)c(NS(=O)(=O)c2ccccc2F)c1	n	n	n	n	n	n
COc1ccc(C(=O)N2CC(=O)N(CCc3ccccc3)C(=O)C2)cc1OC	n	n	n	n	n	143.7
O=C(CSc1ccsc1[N+](=O)[O-])NCCc1ccc(Cl)cc1	n	n	n	n	n	n
CCc1ccc(C(=O)Nc2nnn(CC)n2)cc1	n	n	3.7	n	n	n
Cc1ccc(C)n1-n1c(C)nc2sc(-c3ccccc3)cc2c1=O	n	n	n	n	n	n
CCCCS(=O)(=O)/C=C\C1C2C=CC(C2)C1S(=O)(=O)CCCC (centres undefined)	n	n	n	n	n	n
COc1ccc(C(=O)NNC(=S)Nc2ccccc2)cc1	130	141	6.5	n	n	n
O=C(CN1CCOCC1)Nc1ccc(Oc2ccccc2)cc1	n	n	n	n	n	n
O/N=C1\CC/C(=N\O)c2nn(-c3ccccc3Cl)nc21	n	n	n	n	n	n
COc1ccc(NC(=O)c2ccccc2F)cc1Cl	n	n	4.3	n	n	n
c1coc(-c2nnc(NC3=NCCC3)o2)c1	129.4	n	n	n	n	n
O=S1(=O)C=C(Sc2nc3ccccc3s2)c2ccccc21	n	n	n	n	n	134
COc1ccc(/C=C/C(=O)c2cc3c(cc2N)OCO3)cc1	n	145	3.8	n	n	n
CN(C)CCOc1cc(Cl)cc(Cl)c1	n	n	4.25	n	n	n
Cc1cc(-c2nnc3n2N=C(c2ccc(-c4ccccc4)cc2)CS3)n[nH]1	n	n	n	n	n	n
CC1=C(C(=O)Nc2ccccc2)C(c2cccnc2)n2ncnc2N1 (centres undefined)	n	n	n	n	n	n
N/C(=N\OC(=O)c1cc(Cl)ccc1Cl)c1ccccn1	n	172	n	n	n	n
Nc1ccc(NC(=O)c2cccs2)cc1	n	n	n	n	n	n
Brc1ccc(/C=C/C=N/Nc2nc3ccccc3s2)cc1	n	n	n	n	n	n
CN(C)Cc1c(-c2ccc(Cl)cc2)nc2ccccn12	140.6	n	n	n	n	n
Cc1ccc(CNC(=O)CSc2ccsc2[N+](=O)[O-])cc1	133.5	n	n	n	n	n
Clc1ccc(OCCSc2ncccn2)c(Br)c1	144	174	n	n	n	n
COc1ccc(-c2csc(Nc3cccnc3)n2)cc1	134	n	n	n	n	n
CC(C)CNC(=O)c1cccc(NC(=O)c2ccc(Cl)c([N+](=O)[O-])c2)c1	n	n	n	n	n	n
SMILES	STAT1 activator	APP 5'UTR act	NF-kB neuron act	STAT1 inh	STAT3 inh	STAT3 act
CCc1ccc(C(C(=O)NC2CCCC2)N(C(=O)/C=C/C(=O)Nc2cc(C)on2)c2ccccc2C)cc1 (centres undefined)	n	n	n	n	n	n
O=C(O)C(=O)/C(=C\c1ccccc1)c1ccc2ccccc2n1	144.2	n	n	n	n	168.8
c1ccc(-c2csc(Nc3ccc4c(c3)OCCO4)n2)cc1	139	187	4.8	n	n	n
CC(C)Oc1cccc(C(=O)NC(=S)Nc2ccccc2)c1	145	n	n	n	n	n
c1cc2c(cc1Nc1nc(-c3ccc4c(c3)OCO4)cs1)OCCO2	137	n	n	n	n	n
COc1cc(C(=O)Nc2ccc(N(C)C)cc2)c([N+](=O)[O-])cc1OC	145.8	n	x	n	n	n
Cc1ccc(-c2nn(-c3ccccc3)cc2CO)o1	148	n	3.8	n	n	n
COCCNC(=O)C(c1ccc(Cl)cc1)N(CCOC)C(=O)CCC(=O)Nc1nccs1 (centres undefined)	n	n	n	n	n	n
CC1CC1C(=O)OCC(=O)Nc1ccc(N=Nc2ccccc2)cc1 (centres undefined)	148	143	5.9	n	n	n
O=C1NC2(CCC3(CC2)OCCO3)NN1c1ccc(Cl)cc1	n	n	n	n	n	n
Brc1cc2c(cc1/C=N/Nc1nc3ccccc3s1)OCO2	131.9	n	n	n	n	n
Cc1c(N)cc(C(=O)N2CCOCC2)cc1[N+](=O)[O-]	n	n	n	n	n	n
COc1ccccc1OCCn1c(=O)n(C)c2ccccc21	n	n	n	n	n	n
CCOC(=O)C1=C(C)NC(=O)/C1=C\N(C)C	n	n	n	n	n	n
Cc1ccc([N+](=O)[O-])cc1N/C=C/C(=O)c1ccco1	n	n	n	n	n	134
O=C1CC(c2ccc(F)cc2)C(n2cncn2)C(O)=C1C1NCCc2ccccc21 (centres undefined)	n	n	n	n	n	n
CCOC(=O)c1c(C)oc2c1c1c(c3ccccc32)OCN(Cc2cccnc2)C1	n	n	4.7	n	n	n
Fc1ccc(F)c(C2=NNC(=Nc3ccccc3F)SC2)c1	143	n	5.1	n	n	n
Cc1ccccc1-c1nc2sc3c(c2c(=O)o1)CCC3	n	n	4	n	n	n
COc1ccc(/C=N/Nc2nnc(-c3ncc[nH]3)c3ccccc23)cc1	142	n	n	n	n	n
COc1ccc(CCNC(N)=S)cc1OC	n	n	n	n	n	n
Cc1cc(C=C2C(=O)c3ccccc3C2=O)c(C)n1-c1ccc(C(=O)O)cc1	n	n	n	n	n	n
O=C(Nc1nc(-c2ccc3ccccc3c2)cs1)C1CCN(S(=O)(=O)c2cccs2)CC1	n	n	n	n	n	n
O=C(Nc1cccnc1)c1cc(-c2ccc3c(c2)OCO3)on1	134	n	5.5	n	n	n
COc1ccc2c(c1)CCc1c(C(=O)NCc3ccco3)noc1-2	129	n	n	n	n	n
SMILES	STAT1 activator	APP 5'UTR act	NF-kB neuron act	STAT1 inh	STAT3 inh	STAT3 act
CC1=C(C)CC(C(=O)NCC(=O)c2ccccc2)C(C(=O)O)C1 (centres undefined)	133	n	n	n	n	n
NC(=O)c1ccccc1N/C=C/C(=O)c1cccs1	138.1	x	5.4	n	n	n
COc1cc(NC(=O)c2cc(C(C)C)on2)cc(OC)c1OC	n	n	n	n	n	n
COCC(C)n1c(=O)sc2ccccc2c1=O (centres undefined)	n	n	n	n	n	n
CC(C)(C)n1ncc2c(=O)n(CC(=O)c3ccccc3)cnc21	150.4	n	n	n	n	n
Cc1c(CN(C)C)c2c(n1Cc1ccccc1)C(=O)c1ccc(Br)cc1-2	n	n	n	n	n	n
COc1ccc2c(c1OC)C(=O)N1c3ccccc3COC21 (centres undefined)	147.7	n	4.4	n	n	n
